{"data": "Results from different studies", "CDK4": "Cyclin-dependent kinase 4 (CDK4, Homo sapiens, UniProt P11802)", "CDK4 with cyclin D3": "Cyclin-dependent kinase 4, with cyclin D3 (CDK4, Homo sapiens, UniProt P11802)", "CDK4 with cyclin D1": "Cyclin-dependent kinase 4, with cyclin D1 (CDK4, Homo sapiens, UniProt P11802)", "note": "Each line is one published result; the experiments were not run side by side."}
{"Structure (SMILES)": "O=C(c1ccc(Cl)c(Cl)c1)[C@H]1Cc2c(cc([N+](=O)[O-])cc2[N+](=O)[O-])[C@@H](O)[C@@]12C(=O)Nc1ccccc12", "target": "CDK4", "test": "cell-free assay, inhibitor, TR-FRET", "setting": "1 µM", "quantity": "inhibition", "value": "35.6%"}
{"Structure (SMILES)": "CN(C)c1nccc(-c2cnn3ncccc23)n1", "target": "CDK4", "test": "binding", "setting": "1 µM", "quantity": "remaining binding", "value": "92%"}
{"Structure (SMILES)": "Cc1cnc(NC2CCOCC2)nc1-n1cnc(C(=O)NC(CN)c2cc(F)cc(Cl)c2)c1 (stereo not shown)", "target": "CDK4 with cyclin D3", "test": "enzyme activity, inhibitor, radiometric", "setting": "1 µM", "quantity": "remaining activity", "value": "6%"}
{"Structure (SMILES)": "CC(C)(C)c1nc(-c2cccc(NS(=O)(=O)c3c(F)cccc3F)c2F)c(-c2ccnc(N)n2)s1", "target": "CDK4 with cyclin D3", "test": "enzyme activity, inhibitor, radiometric", "setting": "1 µM", "quantity": "remaining activity", "value": "119%"}
{"Structure (SMILES)": "O=C1NC(=O)c2cc(Nc3ccc(F)cc3)c(Nc3ccc(F)cc3)cc21", "target": "CDK4 with cyclin D3", "test": "cell-free assay", "setting": "0.5 µM", "quantity": "remaining signal", "value": "99%"}
{"Structure (SMILES)": "CC(C)(C)c1nc2c(s1)c1nc(N)ncc1c1ccc(NS(=O)(=O)c3c(F)cccc3F)c(F)c12", "target": "CDK4 with cyclin D3", "test": "enzyme activity, inhibitor, radiometric", "setting": "1 µM", "quantity": "remaining activity", "value": "100%"}
{"Structure (SMILES)": "O=C(c1ccc(F)cc1)[C@H]1Cc2c(cc([N+](=O)[O-])cc2[N+](=O)[O-])[C@H](O)[C@]12C(=O)Nc1ccccc12", "target": "CDK4", "test": "cell-free assay, inhibitor, TR-FRET", "setting": "1 µM", "quantity": "inhibition", "value": "23.2%"}
{"Structure (SMILES)": "COc1cc(-c2cn(C3CCc4c(F)cccc4N(CC(F)(F)F)C3=O)nn2)ccc1-n1cnc(C)c1 (stereo not shown)", "target": "CDK4 with cyclin D3", "test": "cell-free assay, competition with immobilised ligand", "setting": "1 µM", "quantity": "remaining binding", "value": "100%"}
{"Structure (SMILES)": "COc1cc2c(cc1OC)-c1[nH]nc(Nc3cccc(F)c3)c1C2", "target": "CDK4 with cyclin D1", "test": "cell-free assay", "setting": "0.5 µM", "quantity": "remaining signal", "value": "93.9%"}
{"Structure (SMILES)": "O=C(c1ccc(Br)cc1)[C@H]1Cc2c(cc([N+](=O)[O-])cc2[N+](=O)[O-])[C@H](O)[C@]12C(=O)Nc1ccccc12", "target": "CDK4", "test": "cell-free assay, inhibitor, TR-FRET", "setting": "1 µM", "quantity": "inhibition", "value": "18.6%"}
{"Structure (SMILES)": "O=C(Nc1cnn(-c2csc(C(=O)NC3COC3)c2)c1)Nc1c(F)cccc1Cl", "target": "CDK4 with cyclin D3", "test": "enzyme activity, inhibitor", "setting": "5 µM", "quantity": "remaining activity", "value": "79.4%"}
{"Structure (SMILES)": "O=C(c1ccccc1F)[C@H]1Cc2c(cc([N+](=O)[O-])cc2[N+](=O)[O-])[C@@H](O)[C@@]12C(=O)Nc1ccccc12", "target": "CDK4", "test": "cell-free assay, inhibitor, TR-FRET", "setting": "1 µM", "quantity": "inhibition", "value": "38.9%"}
{"Structure (SMILES)": "CN(C)c1nccc(-c2cnc3ncccn23)n1", "target": "CDK4 with cyclin D1", "test": "binding", "setting": "1 µM", "quantity": "remaining binding", "value": "51%"}
{"Structure (SMILES)": "Nc1nc(Nc2ccc(S(N)(=O)=O)cc2)sc1C(=O)c1ccccc1[N+](=O)[O-]", "target": "CDK4", "test": "enzyme activity, inhibitor", "setting": "0.1 µM", "quantity": "inhibition", "value": "87%"}
{"Structure (SMILES)": "Oc1cccc(-c2nc(N3CCOCC3)c3oc4ncccc4c3n2)c1", "target": "CDK4 with cyclin D1", "test": "cell-free assay", "setting": "0.5 µM", "quantity": "remaining signal", "value": "102%"}
{"Structure (SMILES)": "Cc1cc(NC(=O)c2cccc3cc(-c4cccc5[nH]nc(N)c45)ccc23)ccc1F", "target": "CDK4 with cyclin D3", "test": "enzyme activity, inhibitor", "setting": "0.1 µM", "quantity": "activity vs control", "value": "89%"}
{"Structure (SMILES)": "Cc1nccc(COC(=O)N2C[C@@H]3[C@@H](CNC(=O)c4ccc5[nH]nnc5c4)[C@@H]3C2)n1", "target": "CDK4 with cyclin D1", "test": "cell-free assay, competition with immobilised ligand", "setting": "1 µM", "quantity": "remaining binding", "value": "90%"}
{"Structure (SMILES)": "Cc1sc(C(=O)NC2COC2)cc1-n1cc(NC(=O)Nc2c(F)cccc2Cl)cn1", "target": "CDK4 with cyclin D3", "test": "enzyme activity, inhibitor", "setting": "10 µM", "quantity": "remaining activity", "value": "96.5%"}
{"Structure (SMILES)": "CN(CCCC(F)(F)F)c1nccc(-c2cnn3ncccc23)n1", "target": "CDK4", "test": "binding", "setting": "1 µM", "quantity": "remaining binding", "value": "100%"}
{"Structure (SMILES)": "CS(=O)(=O)c1cc(C2(NC(=O)c3cncc4c3cnn4-c3ccc(F)cc3)CC2)ccn1", "target": "CDK4 with cyclin D3", "test": "cell-free assay, competition with immobilised ligand", "setting": "1 µM", "quantity": "remaining binding", "value": "100%"}
{"Structure (SMILES)": "O=C1Nc2ccc(Cl)cc2C1=Cc1cc(Cl)c(O)c(Cl)c1", "target": "CDK4 with cyclin D1", "test": "cell-free assay", "setting": "0.5 µM", "quantity": "remaining signal", "value": "94.7%"}
{"Structure (SMILES)": "CC1CCCN1c1nccc(-c2cnn3ncccc23)n1 (stereo not shown)", "target": "CDK4", "test": "binding", "setting": "1 µM", "quantity": "remaining binding", "value": "100%"}
{"Structure (SMILES)": "CC(C)(O)[C@H]1CC[C@H](Nc2ccc3ncc(-c4cccc(C(F)(F)F)c4)n3n2)CC1", "target": "CDK4 with cyclin D1", "test": "enzyme activity, inhibitor", "setting": "1 µM", "quantity": "remaining activity", "value": "90.5%"}
{"Structure (SMILES)": "F[C@@H]1CCN(c2nccc(-c3cnn4ncccc34)n2)C1", "target": "CDK4", "test": "binding", "setting": "1 µM", "quantity": "remaining binding", "value": "100%"}
{"Structure (SMILES)": "CCN(CC)CCNC(=O)c1c(C)[nH]c(/C=C2\\C(=O)Nc3ccc(F)cc32)c1C", "target": "CDK4 with cyclin D3", "test": "cell-free assay", "setting": "0.5 µM", "quantity": "remaining signal", "value": "93%"}
{"Structure (SMILES)": "COc1ccc(C(=O)[C@H]2Cc3c(cc([N+](=O)[O-])cc3[N+](=O)[O-])[C@H](O)[C@]23C(=O)Nc2ccccc23)cc1", "target": "CDK4", "test": "cell-free assay, inhibitor, TR-FRET", "setting": "1 µM", "quantity": "inhibition", "value": "18.4%"}
{"Structure (SMILES)": "O=C(Nc1cnn(-c2csc(C(=O)NC3COC3)c2)c1)Nc1ccccc1Cl", "target": "CDK4 with cyclin D1", "test": "enzyme activity, inhibitor", "setting": "5 µM", "quantity": "remaining activity", "value": "92.2%"}
{"Structure (SMILES)": "O=C(c1ccccc1)[C@H]1Cc2c(cc([N+](=O)[O-])cc2[N+](=O)[O-])[C@@H](O)[C@@]12C(=O)Nc1ccccc12", "target": "CDK4", "test": "cell-free assay, inhibitor, TR-FRET", "setting": "1 µM", "quantity": "inhibition", "value": "39.5%"}
{"Structure (SMILES)": "CCC(=N\\O)/C(C)=C/c1ccc(F)cc1", "target": "CDK4 with cyclin D3", "test": "cell-free assay, competition with immobilised ligand", "setting": "1 µM", "quantity": "remaining binding", "value": "74%"}
{"Structure (SMILES)": "C[C@@H]1CCN(c2nccc(-c3cnn4ncccc34)n2)C1", "target": "CDK4 with cyclin D3", "test": "binding", "setting": "1 µM", "quantity": "remaining binding", "value": "76%"}
{"Structure (SMILES)": "N#CCCc1ccc2c(c1)-c1[nH]c3ccc([N+](=O)[O-])cc3c1CC(=O)N2", "target": "CDK4 with cyclin D3", "test": "cell-free assay", "setting": "0.5 µM", "quantity": "remaining signal", "value": "25.9%"}
{"Structure (SMILES)": "O=C(NC[C@@H]1[C@H]2CN(C(=O)OCc3cc(C(F)(F)F)cc(C(F)(F)F)c3)C[C@@H]12)c1ccc2[nH]nnc2c1", "target": "CDK4 with cyclin D1", "test": "cell-free assay, competition with immobilised ligand", "setting": "1 µM", "quantity": "remaining binding", "value": "100%"}
{"Structure (SMILES)": "COc1ccc(OC)c2c(=S)c3ccccc3[nH]c12", "target": "CDK4 with cyclin D3", "test": "cell-free assay", "setting": "0.5 µM", "quantity": "remaining signal", "value": "95.5%"}
{"Structure (SMILES)": "COc1ccc2cc(OCC3(C(=O)O)CN(C(=O)c4ccc(F)cc4)C3)ccc2c1", "target": "CDK4 with cyclin D3", "test": "cell-free assay, competition with immobilised ligand", "setting": "1 µM", "quantity": "remaining binding", "value": "100%"}
{"Structure (SMILES)": "COc1ccnn2ncc(-c3ccnc(N(C)C)n3)c12", "target": "CDK4 with cyclin D3", "test": "binding", "setting": "1 µM", "quantity": "remaining binding", "value": "69%"}
{"Structure (SMILES)": "COc1cc(Cl)c(C(=O)N[C@@H](CN[C@H]2CC[C@@H](N)CC2)Cc2ccc(C#N)cc2)cc1-c1ccc(CN[C@H](C)c2ccc(C)cc2)o1", "target": "CDK4 with cyclin D3", "test": "enzyme activity, inhibitor", "setting": "1 µM", "quantity": "remaining activity", "value": "103%"}
{"Structure (SMILES)": "CO[C@@H](C)c1c(Nc2ccc([C@@H](N(C)C(=O)C3CCS(=O)(=O)CC3)C(F)(F)F)cc2)cnc2cc(Cl)nn12", "target": "CDK4 with cyclin D1", "test": "cell-free assay, competition with immobilised ligand", "setting": "1 µM", "quantity": "remaining binding", "value": "100%"}
{"Structure (SMILES)": "Nc1ncnc2occ(-c3ccc(NC(=O)Nc4cc(C(F)(F)F)ccc4F)cc3)c12", "target": "CDK4", "test": "cell-free assay, inhibitor", "setting": "20 µM", "quantity": "remaining signal", "value": "29%"}
{"Structure (SMILES)": "CSc1cccnc1N1CCN(Cc2nc3ccccc3[nH]2)CC1", "target": "CDK4 with cyclin D3", "test": "cell-free assay, competition with immobilised ligand", "setting": "1 µM", "quantity": "remaining binding", "value": "82%"}
{"Structure (SMILES)": "CS(=O)(=O)CCNCc1ccc(-c2ccc3ncnc(Nc4ccc(OCc5cccc(F)c5)c(Cl)c4)c3c2)o1", "target": "CDK4 with cyclin D3", "test": "cell-free assay", "setting": "0.5 µM", "quantity": "remaining signal", "value": "104%"}
